# An excerpt weighted towards active compounds, which were near 1.8% of everything screened.
# TCR CD3 inh: inhibitors of human TCR-CD3 interaction | TAMRA-labeled TCR probe fluorescence, biochemical | inhibition, % at 9.4 µM | 360,000 tested, 0.37% active; in the data active = inhibition above about 19%;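 note: recombinant mutant TCR 2C K166C tagged with TAMRA read by polarization; 0% = receptor in buffer alone and 100% = receptor with positive control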
# HTRA1 inhibitor: blocks human HTRA1 serine peptidase; inhibition, % at 5.96 µM; AID 504803; recombinant HTRA1, FP-rhodamine activity-based probe, fluorescence polarization; 340,000 tested, 0.5% active; in the data active = inhibition above about 36%;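 note: 0% = enzyme with DMSO and 100% = wells lacking enzyme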
# ABHD4 inh: ABHD4 (mouse) inhibition, primary FP screen | inhibition, % at 8.92 µM | 370,000 tested, 0.54% active | AID 720543 | Q8VD66 | purified mABHD4, FP-Rh probe fluorescence polarization;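 active = inhibition exceeding the mean over every tested compound plus 3 SD, cut at about 30% in these data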;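 note: 0% = plate median of compound wells and 100% = S159A mutant with DMSO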
# Target sequence (Q8VD66 whole entry, looked up): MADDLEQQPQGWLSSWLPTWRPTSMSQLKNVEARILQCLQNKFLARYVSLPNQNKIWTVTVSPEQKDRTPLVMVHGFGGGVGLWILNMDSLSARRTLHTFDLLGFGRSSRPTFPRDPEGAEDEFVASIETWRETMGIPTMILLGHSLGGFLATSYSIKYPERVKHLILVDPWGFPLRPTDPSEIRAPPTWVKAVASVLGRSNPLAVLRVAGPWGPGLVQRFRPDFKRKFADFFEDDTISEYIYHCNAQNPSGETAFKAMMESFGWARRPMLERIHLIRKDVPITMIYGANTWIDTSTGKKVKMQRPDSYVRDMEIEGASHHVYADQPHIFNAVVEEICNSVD
#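 Test system: mABHD4 protein; Read-out basis: % inhibition; Incubation: 45 min + 60 min at 25 °C; Repeats: single replicate; Technique: fluorescence polarization with parallel and perpendicular emission, 525/598 nm; Compound: 8.92 µM, single dose; Benchmarks: full inhibition S159A mutant plus DMSO, zero as sample-well median.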
# ARNT-TACC3 inh: disrupts binding between human ARNT and TACC3; AlphaScreen His-ARNT PAS-B/GST-TACC3 binding, luminescence; TACC3 fragment carries E629A point mutation; inhibition, % at 9.99 µM; Q9Y6A5; 390,000 tested, 0.66% active;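 active = mean inhibition of replicates at least 50% and at least half of replicates each reaching 50%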;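 note: 0% = complete ARNT plus TACC3 wells and 100% = ARNT alone without TACC3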
# SIAE inh: human SIAE inhibition, primary screen | SIAE FP-Rh probe binding, fluorescence polarization | 370,000 tested, 0.69% active | inhibition, % at 9.66 µM;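 active = inhibition above a cutoff: mean of compounds within the control limits plus 3 SD of those, cut at about 17% in these data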;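 note: 0% = plate median of compound wells and 100% = probe without SIAE protein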
# ARNT Alpha ctr-1: AlphaScreen artifact in ARNT/TACC3 counter-screen; AID 651705; His-ARNT PASB-GST AlphaScreen artifact counter-screen, luminescence; shares compounds with ARNT-TACC3 inh; AC50, µM (titrated, usually from 68 µM), for inactives: top-dose activity change, negative = signal decrease; 1,200 tested, 50% active;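 active = every separate test run was called active for a drop in luminescence, with AC50 within twice the top valid dose, actives reach about 71 µM in these data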
# ARNT Alpha ctr-2: counter-screen for ARNT-TACC3 inhibitors: AlphaScreen artifacts | shares compounds with ARNT-TACC3 inh | Dual-tagged His-ARNT PASB-GST AlphaScreen artifact counter-screen | AC50, µM | 45 tested, 70% active | AID 720564;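 active = luminescence drop, with half-maximal potency fitted within twice the sample's top valid dose, cut at about 70 µM in these data; inactive = the rest, including signal moving the wrong way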
# An asterisk follows results filed as active; nt = not tested or not shown; + = active, no number; [ ] = remark or other dose.
SMILES,TCR CD3 inh,HTRA1 inhibitor,ABHD4 inh,ARNT-TACC3 inh,SIAE inh,ARNT Alpha ctr-1,others
O=C(NCC[C@H]1CC[C@@H](NC(=O)C2CCC2)[C@H](CO)O1)c1ccc(F)cc1,nt,nt,nt,7,nt,nt,
CN(Cc1ccccc1)CC(O)COc1ccc(CNCc2nccn2C)cc1 (stereo unspecified),-11,3,1,63*,2,-16%,
CCOC(=O)Cc1nnc(NC(=O)c2ncn[nH]2)s1,9,7,-1,69*,0,-8%,
O=C(Nc1cn2ccccc2n1)c1cc(-c2ccccc2)on1,nt,nt,nt,nt,nt,-7%[38 µM],
O=C(COC(=O)c1ccc([N+](=O)[O-])s1)NCc1ccccc1,5,26,-4,26*,-3,-3%,
O=C(CSc1nnc(-c2ccccc2)o1)NC1CCCC1,-4,-7,2,-2,-2,nt,
NNC(=O)c1ccc(O)cc1O,13,7,9,56*,9,-8%,
C[C@@H]1CN([C@@H](C)CO)C(=O)c2cc(NC(=O)C3CCCCC3)ccc2O[C@@H](C)CCCCO[C@@H]1CN(C)C(=O)NC1CCCCC1,nt,nt,nt,+,nt,-5%[38 µM],
CCN(CC)S(=O)(=O)c1cccc(C(=O)OC2CCOC2=O)c1 (stereo unspecified),-3,6,-4,-6,2,nt,
COCCNC(=O)C[C@H]1CC[C@@H](NC(=O)NC2CCCCC2)[C@H](CO)O1,nt,nt,nt,-4,nt,nt,
C[C@H](CO)N1C[C@H](C)[C@@H](CN(C)Cc2ccccc2)Oc2ccc(NC(=O)Nc3ccc(F)cc3)cc2CC1=O,nt,nt,nt,3,nt,nt,
Cc1ccc(S(=O)(=O)n2nc(C)c(C#N)c2N)cc1,-7,-2,8,67*,-7,2%,
COc1cc(-c2nc(-c3ccccc3)c(-c3ccc(F)cc3)[nH]2)cc2c1OCO2,0,-5,12,-3,9,nt,
CC(=O)Nc1ccc(S(=O)(=O)N2CCCC(C(=O)O)C2)cc1 (stereo unspecified),8,5,2,8,8,nt,
CCNC(=O)Nc1ccc2c(c1)C(=O)N(C)[C@@H]1CC[C@@H](CC(=O)Nc3ccccc3)O[C@@H]1CO2,nt,nt,nt,4,nt,nt,
O=C(Nc1nc(-c2ccccc2)cs1)c1cc(-c2ccccc2)on1,nt,nt,nt,nt,nt,-2%[38 µM],
Cc1onc(-c2ccccc2Cl)c1C(=O)Nc1ccccc1,-6,-8,-7,10,1,nt,
CC(=O)N(C)C[C@H]1Oc2cc(Br)ccc2S(=O)(=O)N([C@@H](C)CO)C[C@H]1C,nt,nt,nt,32,nt,nt,
COc1ccc(-c2cnc3c(c2)C(=O)N([C@H](C)CO)C[C@@H](C)[C@H](CN(C)Cc2cccnc2)O3)cc1,nt,nt,nt,108*,nt,-3%[38 µM],
CCOc1ccccc1C(=O)OCC(=O)Nc1nnc(-c2ccccc2)o1,-1,3,7,54*,5,-31%,
COc1ccc(S(=O)(=O)N(C)C[C@@H]2OCCCC[C@@H](C)Oc3ccc(NC(=O)Nc4ccccc4)cc3C(=O)N([C@@H](C)CO)C[C@@H]2C)cc1,nt,nt,nt,-18,nt,nt,
O=C(CC1C(=O)NCCN1Cc1cccc(Oc2ccccc2)c1)NCc1cccnc1 (stereo unspecified),-1,-11,-1,6,-1,nt,
CC(=O)Nc1ccccc1O,1,0,1,-23,2,nt,
Cc1ccc(NC(=O)CN(C)C(=O)COc2cccc3cccnc23)cc1,-3,10,5,58*,0,-17%,
CC(=O)c1ccc(C(=O)Nc2nnc(-c3ccc(Cl)cc3)o2)cc1,-11,-2,-4,14,-2,nt,
SMILES,TCR CD3 inh,HTRA1 inhibitor,ABHD4 inh,ARNT-TACC3 inh,SIAE inh,ARNT Alpha ctr-1,others
C/C(=N\O)c1ccc(Cl)cc1Cl,-1,-3,2,-7,2,nt,
O=C(NCCCN1CCOCC1)[C@H]1N[C@H]2c3ccc(C4=CCCC4)c(=O)n3C[C@H]2[C@@H]1CO,nt,nt,nt,-1,nt,nt,
c1c[nH]c(CN2CCN(Cc3ncc[nH]3)CC2)n1,-7,5,-2,53*,10,-3%,
CO[C@@H]1CN(C)C(=O)c2ccc(NC(=O)c3cnccn3)cc2OC[C@@H](C)N(C(=O)C2CC2)C[C@@H]1C,nt,nt,nt,-6,nt,nt,
CCN(CC(=O)NCc1cccs1)CC(=O)Nc1cccc(S(N)(=O)=O)c1,-4,1,1,26*,3,3%,
CCN1CCN(c2ccc(NC(=O)c3cccc(S(=O)(=O)N4CCCC4)c3)cc2)CC1,-1,2,6,56*,14,-4%,
COc1ccc(-c2nc3cc(C)ccn3c2NCC2CCCO2)cc1OC (stereo unspecified),5,2,7,nt,-2,nt,
COCC(=O)Nc1ccc2c(c1)OC[C@@H](C)N(C(=O)c1ccccc1)C[C@@H](C)[C@H](OC)CN(C)C2=O,nt,nt,nt,0,nt,nt,
Cc1ccc(C)c(S(=O)(=O)N2CCN(Cc3ccc(O)c4ncccc34)CC2)c1,5,12,0,54*,4,17µM*,
C/C(=N\NC(=O)c1c(C)nc2ccccn12)c1ccccc1F,-1,7,4,0,-4,nt,
Cc1cc(C)n(S(=O)(=O)c2ccc(Cl)cc2)n1,2,3,0,+,7,2%,
COCCNC(=O)C[C@@H]1C[C@@H]2c3cc(NS(C)(=O)=O)ccc3O[C@@H]2[C@@H](CO)O1,nt,nt,nt,-6,nt,nt,
O=c1cc(C=NNc2ccccc2)[nH]c(=O)[nH]1,4,3,8,-4,5,nt,
COc1ccc(S(=O)(=O)Nc2ccc3c(c2)C(=O)N([C@H](C)CO)C[C@H](C)[C@H](CN(C)S(=O)(=O)c2ccc(C)cc2)O3)cc1,nt,nt,nt,52*,nt,-21%[38 µM],
C[C@H]1CN([C@@H](C)CO)C(=O)c2cc(C#CC3CCCC3)cnc2O[C@@H]1CN(C)Cc1ccncc1,nt,nt,nt,4,nt,nt,
Clc1ccc2c(NNc3ccccc3Cl)ccnc2c1,-1,10,-6,11,4,nt,
Cc1ccc(C(=O)Oc2ccc(/C=C3\C(=N)N4N=C(N5CCOCC5)SC4=NC3=O)cc2)cc1,5,-5,6,56*,8,-27%,
COc1ccc(N=Cc2sc3ccccc3c2Cl)cc1,-2,0,2,8,-1,nt,
N/C(=N\NS(=O)(=O)c1ccccc1C(F)(F)F)c1ccccn1,0,-3,3,41,2,nt,
COC(=O)C[C@@H]1CC[C@@H](NS(=O)(=O)c2ccc(OC)cc2)[C@H](CO)O1,nt,nt,nt,58*,nt,4%[38 µM],
C[C@H]1CN([C@@H](C)CO)S(=O)(=O)c2ccc(-c3cccnc3)cc2O[C@H]1CN(C)C(=O)c1cccc(F)c1,nt,nt,nt,-2,nt,nt,
O=C(Nc1nc(-c2ccccn2)cs1)c1ccc(S(=O)(=O)N2CCOCC2)cc1,nt,nt,nt,nt,nt,nt,ARNT Alpha ctr-2=6.5*
COC(=O)c1ccc(C(=O)O)nc1,5,2,5,53*,15,-15%,
